Rows were chosen to be rich in hits. Some 2.3% of all compounds tested hit in one or more screens of this group.
TRPC4 inh: inhibitors of mouse TRPC4 channel. HEK293 TRPC4beta/mu-opioid, DAMGO-evoked Fluo4 calcium flux; hits give low values. B-score at 10 µM. actives 0.39% (n = 300,000). AID 2247;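 active = B-score over 3 SD under the library average, no early fluorescence shift, positive overall ratio signal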
Target sequence (Q9QUQ5 whole entry, looked up): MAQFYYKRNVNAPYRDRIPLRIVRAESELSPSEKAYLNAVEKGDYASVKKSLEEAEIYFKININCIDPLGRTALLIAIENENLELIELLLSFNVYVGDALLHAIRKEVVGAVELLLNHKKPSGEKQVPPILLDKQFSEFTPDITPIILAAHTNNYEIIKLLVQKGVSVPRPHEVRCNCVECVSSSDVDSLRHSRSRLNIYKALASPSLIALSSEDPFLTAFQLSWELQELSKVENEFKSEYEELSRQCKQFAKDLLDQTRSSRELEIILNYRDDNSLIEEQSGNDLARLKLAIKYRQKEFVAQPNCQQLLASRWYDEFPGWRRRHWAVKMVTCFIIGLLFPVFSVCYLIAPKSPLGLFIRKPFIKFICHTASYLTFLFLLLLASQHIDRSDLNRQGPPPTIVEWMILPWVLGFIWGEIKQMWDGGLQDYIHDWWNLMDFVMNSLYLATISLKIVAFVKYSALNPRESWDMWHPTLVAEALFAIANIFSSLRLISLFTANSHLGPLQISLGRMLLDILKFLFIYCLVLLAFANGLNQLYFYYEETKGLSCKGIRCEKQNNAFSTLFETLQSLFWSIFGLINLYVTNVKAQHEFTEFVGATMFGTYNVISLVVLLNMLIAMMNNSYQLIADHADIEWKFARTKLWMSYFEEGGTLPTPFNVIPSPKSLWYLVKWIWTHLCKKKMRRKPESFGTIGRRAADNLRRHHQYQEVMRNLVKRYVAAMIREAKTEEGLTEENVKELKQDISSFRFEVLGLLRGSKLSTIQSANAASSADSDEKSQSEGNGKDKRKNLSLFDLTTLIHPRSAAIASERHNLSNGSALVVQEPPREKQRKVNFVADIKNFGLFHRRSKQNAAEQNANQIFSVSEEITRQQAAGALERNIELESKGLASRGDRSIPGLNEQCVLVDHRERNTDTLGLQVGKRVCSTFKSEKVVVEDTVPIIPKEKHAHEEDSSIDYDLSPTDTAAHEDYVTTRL
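System: stable TRPC4beta/mu-opioid receptor HEK293 cells; Dosing: single-point compound dosing; Measured by: Fluo4 Ca2+ flux fluorescence; Read-out basis: per-well B score of integrated baseline-normalized Fluo4 ratio.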
TRPC6 activator: mouse TRPC6 channel activation. HEK293-TRPC6 membrane potential dye fluorescence; hits give high values. B-score at 10 µM. actives 0.13% (n = 310,000);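 active = B-score of the integrated fluorescence ratio above library mean plus 3 SD, and starting fluorescence ratio within library mean plus 5 SD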;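 also: higher score means more depolarization so channel activation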
TRPC4 agonist: activators of mouse TRPC4 channel; Q9QUQ5; HEK293 TRPC4beta/mu-opioid, Fluo4 calcium fluorescence; hits give high values; B-score at 10 µM; actives 0.49% (n = 310,000); AID 2237;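 active = B-score above 5 SD of library B-scores, and initial fluorescence ratio not above library mean plus 5 SD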;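 also: positive B-score marks a calcium rise read as TRPC4 activation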
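Assay system: HEK293 cells stably co-expressing mouse TRPC4beta and mu-opioid receptor / Timing: Fluo4 dye loading 45 min at room temperature, 110 s recording / Signal: Fluo4 calcium-sensitive dye fluorescence, kinetic, 1 Hz baseline / Read-out: integrated baseline-normalised fluorescence ratio, converted to per-well B score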
TRPC6 inhibitor: mouse TRPC6 channel inhibition | Q61143 | HEK293-TRPC6, membrane potential dye, ACh-evoked depolarization; hits give low values | B-score at 10 µM | actives 1.1% (n = 310,000) | AID 2553;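 active = B-score under library mean minus 3 SD, initial fluorescence not abnormally high, positive integrated signal ratio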;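 also: B-score derived from integrated fluorescence ratio over the kinetic read; more negative B-score means stronger inhibition of depolarization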
TRPC4 PAM: TRPC4 (mouse) allosteric potentiation. Q9QUQ5. HEK293 TRPC4beta/mu-opioid, DAMGO EC20, Fluo-4 Ca2+ flux; hits give high values. B-score at 10 µM. actives 0.42% (n = 310,000). AID 2227;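 active = B-score of calcium response area above 5 SD of library B-scores, with initial fluorescence ratio within 5 SD of library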
A number is an active result; . = inactive; ! = not active in a repeat.

SMILES	TRPC4 inh	TRPC6 activator	TRPC4 agonist	TRPC6 inhibitor	TRPC4 PAM
COc1cc(OC)c(C2N(C)c3ccccc3N2C)cc1OC	-6	.	.	.	.
CC(C)(C)NC(=O)CSc1nnc(C2CC2)n1-c1ccccc1	.	.	.	.	.
CCOC(=O)C(NC(C)=O)(Nc1ccc(S(=O)(=O)Nc2cc(C)nc(C)n2)cc1)C(F)(F)F (stereo unspecified)	.	.	.	.	.
NCCCNC(=O)c1cc2ccccc2[nH]1	.	.	106	.	.
Cc1cc(C)cc(NC(=O)C2C3C=CC4(O3)C2C(=O)N(CCN2CCCCC2)C4C(=O)NC2CCCCC2)c1 (stereo unspecified)	.	.	.	.	.
COc1ccc(NS(=O)(=O)c2cccc(C(=O)NNC(=O)c3cncc(Br)c3)c2)cc1	.	.	.	.	.
N/C(Cc1ccc(Cl)cc1Cl)=N\OC(=O)Cc1ccccc1	.	.	.	.	.
COc1ccc(OCCNC(=O)c2ccc(C)cc2)cc1	.	.	.	.	.
O=S(=O)(c1ccccc1)N1CCN(c2ccnc3cc(Cl)ccc23)CC1	.	.	.	.	13
CN(C)C1(CNC(=O)CC(NC(=O)c2ccccc2Cl)c2ccccc2)CCCCC1 (stereo unspecified)	-7	.	44	.	.
Cc1c(Cl)cccc1NC(=S)NCc1cccn1C	-6	.	.	.	.
CCC(C)(C)n1nnnc1CN(Cc1cccs1)Cc1cc2cc(OC)ccc2[nH]c1=O	.	.	.	.	11
O=C(NC1CCCC1)C(c1ccccn1)N(C(=O)c1csnn1)c1ccccc1Br (stereo unspecified)	.	.	.	.	.
Cc1nn(Cc2ccccc2Cl)c(C)c1C(=O)NC1=NCCS1	.	.	.	.	.
COc1ccccc1CCc1nnc(CCC(=O)NC(C)Cc2cccnc2)o1 (stereo unspecified)	.	.	.	.	.
CCn1cc(C(=O)NCC(OC)OC)c(=O)c2cc(S(=O)(=O)N3CCC(C)CC3)ccc21	.	.	.	.	.
CCOC(=O)c1sc2nc(CSc3ccccc3)nc(NCCN(C)C)c2c1C	-5	.	.	.	.
CC1(c2ccc(OC(F)F)cc2)NC(=O)N(CC(=O)Nc2cccnc2Cl)C1=O (stereo unspecified)	.	.	62	.	.
COc1cc(OC)c(OC)cc1CN1CCN(Cc2ccc(SC)cc2)CC1	.	.	43	.	.
COc1cc(CN2CC(=O)N(c3cc(Cl)ccc3C)C2=S)cc(OC)c1OC	.	.	.	.	.
CC1c2ccsc2CCN1S(=O)(=O)c1cccs1 (stereo unspecified)	.	.	.	.	.
O=C(Nc1nnc(-c2ccc(F)cc2)o1)c1cc(Cl)sc1Cl	.	.	220	.	.
C[N+]1(C)CCC(=C2c3ccccc3CC(=O)c3sccc32)CC1	.	.	.	-6.38	.
Cc1cccc(OCCC(=O)NCC(c2ccccc2)N(C)C)c1 (stereo unspecified)	.	.	103	.	.
CCC(=O)Nc1cccc(-n2nnnc2SCC(=O)N2CCCCC2)c1	.	.	.	.	10
SMILES	TRPC4 inh	TRPC6 activator	TRPC4 agonist	TRPC6 inhibitor	TRPC4 PAM
CCOc1ccc(OCC(O)CNC2CCN(Cc3ccccc3)CC2)cc1 (stereo unspecified)	-6	.	108	.	.
CCOC(=O)c1sc2nc(C)nc(NCCc3ccccn3)c2c1C	.	.	.	.	.
COc1ccc(C(=O)C2CCCN(Cc3cn[nH]c3-c3ccc(F)cc3)C2)cc1OC (stereo unspecified)	.	.	44	.	.
O=C(c1ccc(CNS(=O)(=O)c2ccc(Br)cc2)cc1)N1CCCCCC1	.	.	.	.	.
CC(CC(=O)Nc1ccc(S(=O)(=O)N2CCOCC2)cc1)c1ccccc1 (stereo unspecified)	.	.	.	.	.
NNC(=O)Cn1c(SCc2ccccc2)nc2ccccc21	.	.	.	.	.
COc1cc2c(cc1NC(=O)C(C)Sc1ccc(NC(C)=O)cc1)oc1ccccc12 (stereo unspecified)	.	.	.	.	11
c1ccc(Cc2c[nH]c3ccccc23)cc1	-5	.	.	.	.
C/C(=N\Nc1ccccn1)c1ccc2c(c1)OCO2	.	.	.	.	.
CCOc1cccc(CN2CCCC(C(=O)c3cccc(C(F)(F)F)c3)C2)c1O (stereo unspecified)	-6	.	.	.	.
O=C(C1=C[C@@H](c2ccc(C(F)(F)F)cc2)C[C@@H](OCCCCO)O1)N1CCOCC1	.	.	.	.	.
CCOC(=O)N1CCN(CC(O)COc2c(C)cccc2C)CC1 (stereo unspecified)	.	.	.	.	.
Oc1c(Cl)cc(Cl)cc1Sc1cc(Cl)cc(Cl)c1O	.	.	86	-8.4	.
O=C(O)CCC(=O)NNC(=O)c1ccc(Br)cc1	.	.	.	.	.
COc1cc(CN2CCCC(C(=O)c3ccc4c5c(cccc35)CC4)C2)cc(OC)c1O (stereo unspecified)	.	.	44	.	.
CN1CCN(C/C(=C2/N=C(c3ccccc3)OC2=O)N(C)C)CC1	.	.	.	.	13
CC(=O)Nc1ccc(CN2CCCC(C(=O)c3ccc(C(F)(F)F)cc3)C2)cc1 (stereo unspecified)	.	.	234	.	.
Cc1nn(-c2ccccn2)c2nc(-c3cccs3)cc(C(=O)N3CCOCC3)c12	.	.	.	.	12
CCc1ccc(Nc2n[n+](-c3ccccc3)c(/C=C/c3ccccc3)s2)cc1	.	.	.	.	15
CN1CCCC(C(=O)C(C#N)c2ccccc2)C1 (stereo unspecified)	.	.	.	.	.
N#Cc1ccc(-c2ccccc2)nc1SCCN1CCOCC1	.	.	.	.	20
O[C@@H]1CN(Cc2ccc(-n3cccn3)cc2)CC[C@H]1N1CCN(c2ccccc2F)CC1	.	.	.	.	.
CCCn1c(SCC(=O)N2c3ccccc3Sc3ccccc32)nc2c1c(=O)n(C)c(=O)n2C	.	.	.	.	77
CC1CCCN(CCCNS(=O)(=O)c2cc(Br)cc3c2N(C(=O)C2CC2)CC3)C1 (stereo unspecified)	.	.	73	.	.
CNCC[C@H](Oc1cccc2ccccc12)c1cccs1	.	.	.	-5.7!	.
COc1ccc(/C=C2/SC(=S)N(CCCC(=O)Nc3ccccc3C(=O)O)C2=O)cc1	-6	.	.	.	.
N#Cc1c(NC(=O)c2ccccc2)sc2c1CCCCC2	.	.	.	.	.
COc1ccccc1C(=O)NCCC(=O)N1CCN(c2cccc(C(F)(F)F)c2)CC1	.	.	.	.	.
COCCNc1c2c(nc3c(-c4ccccc4)c(C)nn13)CCC2	.	.	.	.	.

Screening results: PubChem, Johns Hopkins Ion Channel Center
